Assay results taken from ChEMBL document CHEMBL4342528, “Discovery of a First-in-Class Protein Arginine Methyltransferase 6 (PRMT6) Covalent Inhibitor” (J Med Chem, 2020).
The source made the active and inactive calls. The calls are words filed in the database; no cut-off is given here.

Legend:
[1] = molecular target: Histone-lysine N-methyltransferase EZH2 (Homo sapiens) (UniProt Q15910); experiment: Inhibition of PRC2 (unknown origin) assessed as reduction in incorporation of [3H]-labeled methyl group into biotinylated substrate using [3H-SAM] at 10 uM incubated for 1 hr by scintillation proximity assay
In short: (§1)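 Panel of 33 methyltransferases (22 PKMTs, 3 DNMTs, 8 PRMTs), each tested at 10 and 50 μM compound. Activity was read as ³H-methyl transfer from ³H-SAM in a radiometric assay done as previously described.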

[2] = molecular target: Histone-lysine N-methyltransferase NSD3 (Homo sapiens) (UniProt Q9BZ95); experiment: Inhibition of NSD3 (unknown origin) at 10 uM using [3H-SAM] and nucleosome as substrate incubated for 1 hr by scintillation proximity assay; in short: as §1
Homo sapiens = species: Homo sapiens; experiment: Selectivity index, ratio of IC50 for human PRMT1 to IC50 for human PRMT6
[3] = molecular target: Histone-lysine N-methyltransferase, H3 lysine-36 specific (Homo sapiens) (UniProt Q96L73); experiment: Inhibition of NSD1 (unknown origin) at 10 uM using [3H-SAM] and nucleosome as substrate incubated for 1 hr by scintillation proximity assay; in short: as §1
[4] = molecular target: Histone-lysine N-methyltransferase SETDB1 (Homo sapiens) (UniProt Q15047); experiment: Inhibition of SETDB1 (unknown origin) assessed as reduction in incorporation of [3H]-labeled methyl group into biotinylated substrate using [3H-SAM] at 10 uM incubated for 1 hr by scintillation proximity assay; in short: as §1
[5] = molecular target: Histone-lysine N-methyltransferase, H3 lysine-79 specific (Homo sapiens) (UniProt Q8TEK3); experiment: Inhibition of DOT1L (unknown origin) at 10 uM using [3H-SAM] and nucleosome as substrate incubated for 1 hr by scintillation proximity assay; in short: as §1
[6] = molecular target: Histone-lysine N-methyltransferase SETD7 (Homo sapiens) (UniProt Q8WTS6); experiment: Inhibition of SETD7 (unknown origin) assessed as reduction in incorporation of [3H]-labeled methyl group into biotinylated substrate using [3H-SAM] at 10 uM incubated for 1 hr by scintillation proximity assay; in short: as §1
Histone-lysine N-methyltransferase SETD7 (Homo sapiens), sequence (Q8WTS6 whole entry): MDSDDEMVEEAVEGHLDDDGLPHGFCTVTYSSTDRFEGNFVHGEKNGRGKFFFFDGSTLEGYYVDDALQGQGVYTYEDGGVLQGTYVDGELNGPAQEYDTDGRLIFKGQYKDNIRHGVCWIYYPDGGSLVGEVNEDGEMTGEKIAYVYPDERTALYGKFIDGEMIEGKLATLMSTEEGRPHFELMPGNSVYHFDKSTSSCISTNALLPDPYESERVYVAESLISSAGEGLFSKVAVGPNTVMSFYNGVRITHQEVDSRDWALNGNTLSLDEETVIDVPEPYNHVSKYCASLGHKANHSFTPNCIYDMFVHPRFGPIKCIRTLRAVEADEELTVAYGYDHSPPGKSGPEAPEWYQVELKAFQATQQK

[7] = molecular target: N-lysine methyltransferase SMYD2 (Homo sapiens) (UniProt Q9NRG4); experiment: Inhibition of SMYD2 (unknown origin) assessed as reduction in incorporation of [3H]-labeled methyl group into biotinylated substrate using [3H-SAM] at 10 uM incubated for 1 hr by scintillation proximity assay; in short: as §1
[8] = molecular target: T1, Histone-arginine methyltransferase CARM1 (Homo sapiens) (UniProt Q86X55); experiment: Inhibition of PRMT4 (unknown origin) assessed as reduction in incorporation of [3H]-labeled methyl group into biotinylated substrate using [3H-SAM] at 50 uM incubated for 1 hr by scintillation proximity assay relative to control; in short: as §1
T1 sequence (whole entry): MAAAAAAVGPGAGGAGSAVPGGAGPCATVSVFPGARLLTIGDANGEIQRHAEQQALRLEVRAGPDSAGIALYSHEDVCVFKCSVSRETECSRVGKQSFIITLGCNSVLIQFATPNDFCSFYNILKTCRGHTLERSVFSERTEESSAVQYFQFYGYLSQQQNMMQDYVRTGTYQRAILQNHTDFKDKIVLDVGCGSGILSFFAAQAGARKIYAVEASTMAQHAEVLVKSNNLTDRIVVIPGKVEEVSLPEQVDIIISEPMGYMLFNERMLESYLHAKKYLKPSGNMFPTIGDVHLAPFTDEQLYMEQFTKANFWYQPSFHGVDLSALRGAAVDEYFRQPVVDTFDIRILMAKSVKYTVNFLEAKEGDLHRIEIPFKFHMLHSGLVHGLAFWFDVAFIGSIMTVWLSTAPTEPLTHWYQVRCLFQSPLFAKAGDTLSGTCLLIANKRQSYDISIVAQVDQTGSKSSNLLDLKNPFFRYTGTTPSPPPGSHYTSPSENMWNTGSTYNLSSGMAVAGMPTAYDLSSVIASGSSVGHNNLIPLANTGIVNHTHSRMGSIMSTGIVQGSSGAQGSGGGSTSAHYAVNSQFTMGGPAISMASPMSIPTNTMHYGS

[9] = molecular target: Histone-lysine N-methyltransferase SUV39H1 (Homo sapiens) (UniProt O43463); experiment: Inhibition of SUV39H1 (unknown origin) assessed as reduction in incorporation of [3H]-labeled methyl group into biotinylated substrate using [3H-SAM] at 50 uM incubated for 1 hr by scintillation proximity assay relative to control; in short: as §1
[10] = molecular target: T1, Histone-arginine methyltransferase CARM1 (Homo sapiens); experiment: Inhibition of PRMT4 (unknown origin) assessed as reduction in incorporation of [3H]-labeled methyl group into biotinylated substrate using [3H-SAM] at 10 uM incubated for 1 hr by scintillation proximity assay; in short: as §1
[11] = molecular target: Histone-lysine N-methyltransferase SETD7 (Homo sapiens) (UniProt Q8WTS6); experiment: Inhibition of SETD7 (unknown origin) at 50 uM assessed as reduction in incorporation of [3H]-labeled methyl group into biotinylated substrate using [3H-SAM] at 50 uM incubated for 1 hr by scintillation proximity assay relative to control; in short: as §1
[12] = molecular target: DNA (cytosine-5)-methyltransferase 1 (Homo sapiens) (UniProt P26358); experiment: Inhibition of DNMT1 (unknown origin) at 10 uM using double-stranded DNA substrate using [3H-SAM] incubated for 1 hr by scintillation proximity assay; in short: as §1
DNA (cytosine-5)-methyltransferase 1 (Homo sapiens), sequence (P26358 whole entry): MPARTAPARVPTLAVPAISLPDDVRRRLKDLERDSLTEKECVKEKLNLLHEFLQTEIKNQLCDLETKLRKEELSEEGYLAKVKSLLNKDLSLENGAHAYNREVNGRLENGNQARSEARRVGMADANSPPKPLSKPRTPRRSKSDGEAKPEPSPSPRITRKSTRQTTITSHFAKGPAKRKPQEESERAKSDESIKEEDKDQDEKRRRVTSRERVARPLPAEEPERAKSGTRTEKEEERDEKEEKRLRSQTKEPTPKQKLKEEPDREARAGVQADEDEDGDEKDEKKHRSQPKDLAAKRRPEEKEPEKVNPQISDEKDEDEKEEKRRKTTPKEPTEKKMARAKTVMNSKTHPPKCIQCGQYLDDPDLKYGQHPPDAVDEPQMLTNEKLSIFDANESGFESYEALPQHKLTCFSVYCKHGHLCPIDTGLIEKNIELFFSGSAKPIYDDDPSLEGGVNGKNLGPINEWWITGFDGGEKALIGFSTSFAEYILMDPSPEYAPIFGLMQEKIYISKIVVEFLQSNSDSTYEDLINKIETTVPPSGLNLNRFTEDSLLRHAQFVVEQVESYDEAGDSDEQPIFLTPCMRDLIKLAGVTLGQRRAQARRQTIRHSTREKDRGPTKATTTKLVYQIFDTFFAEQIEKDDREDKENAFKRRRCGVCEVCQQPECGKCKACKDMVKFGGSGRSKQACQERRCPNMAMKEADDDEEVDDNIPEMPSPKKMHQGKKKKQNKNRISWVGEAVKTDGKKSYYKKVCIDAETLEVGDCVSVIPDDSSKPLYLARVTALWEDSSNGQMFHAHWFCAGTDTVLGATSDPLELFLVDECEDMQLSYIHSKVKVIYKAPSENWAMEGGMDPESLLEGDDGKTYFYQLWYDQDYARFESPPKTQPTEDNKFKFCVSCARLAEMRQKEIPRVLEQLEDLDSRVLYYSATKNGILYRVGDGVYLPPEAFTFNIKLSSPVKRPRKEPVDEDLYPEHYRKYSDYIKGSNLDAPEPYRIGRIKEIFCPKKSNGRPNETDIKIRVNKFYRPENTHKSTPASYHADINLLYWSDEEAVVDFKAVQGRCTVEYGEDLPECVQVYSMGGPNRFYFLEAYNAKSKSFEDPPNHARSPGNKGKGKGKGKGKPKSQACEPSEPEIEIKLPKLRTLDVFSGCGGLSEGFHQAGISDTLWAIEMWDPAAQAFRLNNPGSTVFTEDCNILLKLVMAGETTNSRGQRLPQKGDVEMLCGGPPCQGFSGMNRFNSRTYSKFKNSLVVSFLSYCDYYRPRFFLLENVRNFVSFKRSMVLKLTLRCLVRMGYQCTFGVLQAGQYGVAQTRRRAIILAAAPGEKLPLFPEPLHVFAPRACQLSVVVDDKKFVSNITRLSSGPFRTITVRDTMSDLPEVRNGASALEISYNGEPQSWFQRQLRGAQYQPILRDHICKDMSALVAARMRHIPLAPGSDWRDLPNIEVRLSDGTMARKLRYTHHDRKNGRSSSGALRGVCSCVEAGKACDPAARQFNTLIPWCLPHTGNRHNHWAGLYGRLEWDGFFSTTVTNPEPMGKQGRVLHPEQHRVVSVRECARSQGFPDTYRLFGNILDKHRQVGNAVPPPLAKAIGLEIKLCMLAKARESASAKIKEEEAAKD

[13] = molecular target: Protein arginine N-methyltransferase 7 (Homo sapiens) (UniProt Q9NVM4); experiment: Inhibition of PRMT7 (unknown origin) at 50 uM assessed as reduction in incorporation of [3H]-labeled methyl group into biotinylated substrate using [3H-SAM] at 50 uM incubated for 1 hr by scintillation proximity assay relative to control; in short: as §1
Protein arginine N-methyltransferase 7 (Homo sapiens), sequence (Q9NVM4 whole entry): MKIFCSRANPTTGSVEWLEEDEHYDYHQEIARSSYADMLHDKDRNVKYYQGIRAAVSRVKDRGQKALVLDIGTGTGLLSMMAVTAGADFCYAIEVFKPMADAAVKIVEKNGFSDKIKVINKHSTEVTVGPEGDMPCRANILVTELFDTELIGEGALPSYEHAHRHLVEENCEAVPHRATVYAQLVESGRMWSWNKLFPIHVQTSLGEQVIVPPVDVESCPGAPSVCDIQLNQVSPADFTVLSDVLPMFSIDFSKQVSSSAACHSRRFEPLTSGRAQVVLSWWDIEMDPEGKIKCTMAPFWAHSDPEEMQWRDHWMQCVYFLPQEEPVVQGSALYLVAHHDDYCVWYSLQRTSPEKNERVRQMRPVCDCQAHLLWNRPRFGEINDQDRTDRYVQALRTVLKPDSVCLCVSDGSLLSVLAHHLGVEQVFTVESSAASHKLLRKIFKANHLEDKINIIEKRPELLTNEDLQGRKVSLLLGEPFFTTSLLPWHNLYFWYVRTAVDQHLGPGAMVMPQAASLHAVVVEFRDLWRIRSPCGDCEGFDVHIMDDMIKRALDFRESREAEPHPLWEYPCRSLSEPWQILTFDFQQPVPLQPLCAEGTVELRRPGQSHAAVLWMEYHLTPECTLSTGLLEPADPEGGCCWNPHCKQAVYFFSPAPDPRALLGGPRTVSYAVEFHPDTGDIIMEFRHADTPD

[14] = molecular target: Histone-lysine N-methyltransferase PRDM9 (Homo sapiens) (UniProt Q9NQV7); experiment: Inhibition of PRDM9 (unknown origin) assessed as reduction in incorporation of [3H]-labeled methyl group into biotinylated substrate using [3H-SAM] at 10 uM incubated for 1 hr by scintillation proximity assay; in short: as §1
[15] = molecular target: T2, Protein arginine N-methyltransferase 6 (Homo sapiens, UniProt Q96LA8); experiment: Inhibition of human PRMT6 assessed as Kinact/Ki ratio pre-incubated for 1 to 30 mins using [3H]SAM as donor and [3H]methylated biotin-labeled peptide as substrate by scintillation proximity assay
Target sequence in this assay (Q96LA8 whole entry, looked up): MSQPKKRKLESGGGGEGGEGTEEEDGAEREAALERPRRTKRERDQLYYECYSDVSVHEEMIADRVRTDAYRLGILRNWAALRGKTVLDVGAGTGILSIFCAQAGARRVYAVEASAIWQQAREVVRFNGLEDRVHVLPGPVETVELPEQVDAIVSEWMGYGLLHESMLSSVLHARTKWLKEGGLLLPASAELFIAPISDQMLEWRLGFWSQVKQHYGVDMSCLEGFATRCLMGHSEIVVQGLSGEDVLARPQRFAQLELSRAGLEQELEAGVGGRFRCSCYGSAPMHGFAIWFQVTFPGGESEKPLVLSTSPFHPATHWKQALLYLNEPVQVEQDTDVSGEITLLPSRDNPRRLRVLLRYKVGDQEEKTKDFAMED

[16] = molecular target: T2, Protein arginine N-methyltransferase 6; experiment: Inhibition of human PRMT6 pre-incubated for 1 to 30 mins using [3H]SAM as donor and [3H]methylated biotin-labeled peptide as substrate by scintillation proximity assay
[17] = molecular target: Histone-lysine N-methyltransferase SUV39H2 (Homo sapiens) (UniProt Q9H5I1); experiment: Inhibition of SUV39H2 (unknown origin) assessed as reduction in incorporation of [3H]-labeled methyl group into biotinylated substrate using [3H-SAM] at 10 uM incubated for 1 hr by scintillation proximity assay
Histone-lysine N-methyltransferase SUV39H2 (Homo sapiens), sequence (Q9H5I1 whole entry): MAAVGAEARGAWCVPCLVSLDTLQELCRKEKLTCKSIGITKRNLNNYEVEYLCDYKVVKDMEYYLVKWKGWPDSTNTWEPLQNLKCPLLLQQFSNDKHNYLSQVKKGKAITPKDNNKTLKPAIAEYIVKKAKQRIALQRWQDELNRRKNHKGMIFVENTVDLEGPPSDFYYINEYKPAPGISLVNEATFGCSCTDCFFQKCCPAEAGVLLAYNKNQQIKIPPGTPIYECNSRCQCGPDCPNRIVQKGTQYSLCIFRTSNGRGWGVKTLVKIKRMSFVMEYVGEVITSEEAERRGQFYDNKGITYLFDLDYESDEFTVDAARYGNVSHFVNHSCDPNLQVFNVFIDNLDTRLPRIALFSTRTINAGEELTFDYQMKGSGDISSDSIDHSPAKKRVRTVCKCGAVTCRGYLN

[18] = molecular target: Protein arginine N-methyltransferase 3 (Homo sapiens, UniProt O60678); experiment: Inhibition of PRMT3 (unknown origin) assessed as reduction in incorporation of [3H]-labeled methyl group into biotinylated substrate using [3H-SAM] at 50 uM incubated for 1 hr by scintillation proximity assay relative to control; in short: as §1
[19] = molecular target: Histone-lysine N-methyltransferase NSD2 (Homo sapiens) (UniProt O96028); experiment: Inhibition of NSD2 (unknown origin) at 10 uM using [3H-SAM] and nucleosome as substrate incubated for 1 hr by scintillation proximity assay; in short: as §1
Histone-lysine N-methyltransferase NSD2 (Homo sapiens), sequence (O96028 whole entry): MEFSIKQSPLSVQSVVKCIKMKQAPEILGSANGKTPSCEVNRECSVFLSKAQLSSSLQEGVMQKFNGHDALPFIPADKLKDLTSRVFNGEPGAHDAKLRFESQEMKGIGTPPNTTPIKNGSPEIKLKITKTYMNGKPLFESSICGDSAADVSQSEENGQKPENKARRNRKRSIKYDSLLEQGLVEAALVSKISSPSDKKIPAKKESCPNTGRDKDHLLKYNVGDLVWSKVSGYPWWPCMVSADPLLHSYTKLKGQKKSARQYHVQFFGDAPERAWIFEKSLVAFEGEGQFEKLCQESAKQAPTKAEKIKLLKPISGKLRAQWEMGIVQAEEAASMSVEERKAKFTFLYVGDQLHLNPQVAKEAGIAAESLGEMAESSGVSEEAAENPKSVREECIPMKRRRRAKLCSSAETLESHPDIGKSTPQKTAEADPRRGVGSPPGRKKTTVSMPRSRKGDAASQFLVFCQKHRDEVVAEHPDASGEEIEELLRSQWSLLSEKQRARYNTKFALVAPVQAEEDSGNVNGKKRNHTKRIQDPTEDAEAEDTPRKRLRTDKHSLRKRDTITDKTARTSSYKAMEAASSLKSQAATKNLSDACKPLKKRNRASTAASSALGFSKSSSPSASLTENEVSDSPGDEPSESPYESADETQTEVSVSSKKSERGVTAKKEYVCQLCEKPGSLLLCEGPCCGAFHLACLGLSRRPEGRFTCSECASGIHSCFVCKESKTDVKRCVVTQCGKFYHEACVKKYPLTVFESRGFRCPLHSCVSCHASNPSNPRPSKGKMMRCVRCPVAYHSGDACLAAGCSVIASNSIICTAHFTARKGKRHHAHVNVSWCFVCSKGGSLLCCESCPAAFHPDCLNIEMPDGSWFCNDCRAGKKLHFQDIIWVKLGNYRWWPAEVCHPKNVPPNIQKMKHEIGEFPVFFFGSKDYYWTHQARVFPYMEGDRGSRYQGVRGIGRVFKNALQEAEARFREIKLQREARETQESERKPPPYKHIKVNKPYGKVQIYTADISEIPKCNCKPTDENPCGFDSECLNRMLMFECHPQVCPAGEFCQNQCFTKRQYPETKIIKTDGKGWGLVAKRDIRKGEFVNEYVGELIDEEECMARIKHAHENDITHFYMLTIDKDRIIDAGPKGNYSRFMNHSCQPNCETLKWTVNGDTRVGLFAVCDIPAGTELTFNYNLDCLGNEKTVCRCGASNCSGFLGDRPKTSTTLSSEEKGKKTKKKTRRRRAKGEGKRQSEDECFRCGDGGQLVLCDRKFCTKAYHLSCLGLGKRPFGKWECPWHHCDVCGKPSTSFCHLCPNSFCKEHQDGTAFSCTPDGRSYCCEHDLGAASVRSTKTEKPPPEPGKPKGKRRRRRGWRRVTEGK

In the case of `C=CC(=O)Nc1cccc(-c2c[nH]cc2CN(C)CCN)c1`, the inhibition [1] is reported as “inactive”, the inhibition [2] is reported as “inactive” and the Ratio IC50 (Homo sapiens) is reported as 6. For the same molecule, the inhibition [3] was “inactive”, the inhibition [4] was “inactive” and the inhibition [5] was “inactive”. The inhibition [6] was “inactive”, the inhibition [7] was “inactive” and the inhibition [8] was greater than 50%. The inhibition [9] was greater than 50%, the inhibition [10] was greater than 90% and the inhibition [11] was greater than 50%. For the same molecule, the inhibition [12] was “inactive”, the inhibition [13] was greater than 50% and the inhibition [14] was “inactive”. It also gave a Ratio [15] of 8.3 ×10⁴ /M/s, a Ki [16] of 16 nM and a Kinact [16] of 0.08 min⁻¹. For the same molecule, the inhibition [17] was “inactive”, the inhibition [18] was greater than 50% and the inhibition [19] was “inactive”.
